# Results as given in ChEMBL document CHEMBL1806474, “Diversity oriented design of various hydrazides and their in vitro evaluation against Mycobacterium tuberculosis H37Rv strains” (2011).
# Legend:
# Format in all cases: functional
# [1] = tested on: Mycobacterium tuberculosis; test: Antimycobacterial activity against Mycobacterium tuberculosis H37Rv ATCC 27294 after 5 to 8 days by microplate alamar blue assay
# [2] = tested on: Mycobacterium tuberculosis; test: Growth inhibition of Mycobacterium tuberculosis H37Rv ATCC 27294 after 5 to 8 days by microplate alamar blue assay
# [3] = tested on: Mycobacterium tuberculosis; test: Antimycobacterial activity against Mycobacterium tuberculosis
# In short: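 Radiometric BACTEC 460 assay in 7H12 broth (BACTEC-12B, 4 mL) with M. tuberculosis H37Rv ATCC 27294. Inoculum came from 7H9/glycerol/0.05% Tween 80 cultures at OD550 0.45–0.55, diluted to reach GI 999 in five days. Compounds were from 1 mg/mL DMSO stocks, with DMSO controls. GI was read daily at 37 °C, 5–8 days. % inhibition = [1 − (GI test/GI control)] × 100. MIC was set against a 1:100 diluted control.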
# [4] = Mycobacterium tuberculosis, H37Rv ATCC 27294
Structure (SMILES),"MIC99 [1, 4]",growth inhibition (GI) [2],MIC [3],MIC97 [1],"MIC95 [1, 4]"
O=C1Oc2ccc3ccccc3c2C(=O)/C1=N/Nc1ccc([N+](=O)[O-])cc1,< 6.25 µg/mL,94%,–,–,–
O=C1Nc2c(cccc2[N+](=O)[O-])C(=O)/C1=N/Nc1cccc(Cl)c1,< 6.25 µg/mL,82%,–,–,–
CC(=O)c1c(C)[nH]c(C(=O)N/N=C/c2ccc(N(C)C)cc2)c1C,< 6.25 µg/mL,18%,–,–,–
O=C1Nc2cc([N+](=O)[O-])ccc2C(=O)/C1=N/Nc1ccccc1-c1ccccc1,< 6.25 µg/mL,100%,–,–,–
O=C1Oc2ccc(-c3ccccc3)cc2C(=O)/C1=N/Nc1c(Cl)cccc1Cl,< 6.25 µg/mL,23%,–,–,–
O=C1Oc2ccc(-c3ccccc3)cc2C(=O)/C1=N/Nc1ccccc1[N+](=O)[O-],< 6.25 µg/mL,25%,–,–,–
O=C1Oc2ccc(-c3ccccc3)cc2C(=O)/C1=N/Nc1cccc(F)c1Cl,< 6.25 µg/mL,19%,–,–,–
O=C1Nc2ccc(Cl)cc2C(=O)/C1=N/Nc1ccc(Cl)cc1,< 6.25 µg/mL,98%,–,–,–
O=C1Nc2cc([N+](=O)[O-])ccc2C(=O)/C1=N/Nc1ccc(Br)cc1,< 6.25 µg/mL,100%,–,–,–
O=C1Nc2ccccc2C(=O)/C1=N/Nc1ccccc1,< 6.25 µg/mL,97%,–,–,–
O=C1Nc2c(cccc2[N+](=O)[O-])C(=O)/C1=N/Nc1cccc([N+](=O)[O-])c1,< 6.25 µg/mL,60%,–,–,–
CN1C(=O)/C(=N\Nc2ccccc2[N+](=O)[O-])C(=O)c2ccccc21,< 6.25 µg/mL,94%,–,–,–
O=C1Nc2c(cccc2[N+](=O)[O-])C(=O)/C1=N/Nc1ccccc1[N+](=O)[O-],< 6.25 µg/mL,80%,–,–,–
Cc1cccc(N/N=C2\C(=O)Nc3cc(Cl)ccc3C2=O)c1,< 6.25 µg/mL,70%,–,–,–
O=C1Nc2c(cccc2[N+](=O)[O-])C(=O)/C1=N/Nc1ccc(Cl)cc1,< 6.25 µg/mL,61%,–,–,–
Cc1c(Cl)cccc1N/N=C1\C(=O)Nc2cc([N+](=O)[O-])ccc2C1=O,< 6.25 µg/mL,98%,–,–,–
Cc1ccccc1N/N=C1\C(=O)Oc2ccc(-c3ccccc3)cc2C1=O,< 6.25 µg/mL,17%,–,–,–
Cc1cccc(N/N=C2\C(=O)Nc3c(cccc3[N+](=O)[O-])C2=O)c1,< 6.25 µg/mL,95%,–,–,–

Structure (SMILES),"MIC99 [1, 4]",growth inhibition (GI) [2],MIC [3],MIC97 [1],"MIC95 [1, 4]"
CC(=O)c1c(C)[nH]c(C(=O)N/N=C/c2ccc(C)cc2)c1C,< 6.25 µg/mL,92%,–,–,–
CCCc1cc(=O)oc2c3c(c4c(c12)OC(C)(C)C=C4)O[C@H](C)[C@@H](C)[C@@H]3O [CALANOLIDE A],–,–,3.13 µg/mL,–,–
O=C1Oc2ccc(-c3ccccc3)cc2C(=O)/C1=N/Nc1ccc(F)cc1,< 6.25 µg/mL,18%,–,–,–
O=C1Nc2c(ccc(Cl)c2Cl)C(=O)/C1=N/Nc1ccc([N+](=O)[O-])cc1,< 6.25 µg/mL,89%,–,–,–
CC(=O)c1c(C)[nH]c(C(=O)N/N=C/c2cccc([N+](=O)[O-])c2)c1C,< 6.25 µg/mL,18%,–,–,–
O=C1Oc2ccc3ccccc3c2C(=O)/C1=N/Nc1ccccc1,< 6.25 µg/mL,62%,–,–,–
COc1ccc(N/N=C2\C(=O)Oc3ccc4ccccc4c3C2=O)cc1,< 6.25 µg/mL,55%,–,–,–
CC(=O)c1c(C)[nH]c(C(=O)N/N=C/c2cccc(Cl)c2)c1C,< 6.25 µg/mL,29%,–,–,–
Cc1cc(C)cc(N/N=C2\C(=O)Oc3ccc4ccccc4c3C2=O)c1,< 6.25 µg/mL,58%,–,–,–
CC(=O)c1c(C)[nH]c(C(=O)N/N=C/c2ccc([N+](=O)[O-])cc2)c1C,< 6.25 µg/mL,32%,–,–,–
Cc1cccc(N/N=C2\C(=O)Oc3ccc(-c4ccccc4)cc3C2=O)c1,< 6.25 µg/mL,23%,–,–,–
Cc1cccc(N/N=C2\C(=O)Oc3ccc4ccccc4c3C2=O)c1C,< 6.25 µg/mL,64%,–,–,–
O=C1Nc2c(cccc2[N+](=O)[O-])C(=O)/C1=N/Nc1ccc(Cl)c(Cl)c1,< 6.25 µg/mL,79%,–,–,–
CO[C@H]1/C=C/O[C@@]2(C)Oc3c(C)c(O)c4c(O)c(c(/C=N/N5CCN(C)CC5)c(O)c4c3C2=O)NC(=O)/C(C)=C\C=C\[C@H](C)[C@H](O)[C@@H](C)[C@@H](O)[C@@H](C)[C@H](OC(C)=O)[C@@H]1C [RIFAMPIN],–,–,–,0.015 µg/mL,0.25 µg/mL
O=C1Nc2ccc(Cl)cc2C(=O)/C1=N/Nc1ccccc1[N+](=O)[O-],< 6.25 µg/mL,64%,–,–,–
O=C1Oc2ccc3ccccc3c2C(=O)/C1=N/Nc1ccc(Cl)cc1,< 6.25 µg/mL,88%,–,–,–
O=C1Nc2c(ccc(Cl)c2Cl)C(=O)/C1=N/Nc1ccccc1,< 6.25 µg/mL,85%,–,–,–
O=C1Nc2cc([N+](=O)[O-])ccc2C(=O)/C1=N/Nc1ccc(Cl)c(F)c1,< 6.25 µg/mL,70%,–,–,–
